Only some compounds are listed: those with a hit (about 6.7% of all), similar ones and a draw of the others.
GRIN3A LBD mod: modulates the human NR3A ligand-binding domain; NR3A LBD differential scanning fluorimetry, Tm shift; 0% = protein alone, 100% = glycine-bound protein; Tm shift relative to glycine control, % at 25 µM; actives 2.5% (n = 340,000);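 active means melting temperature shift of at least 10% of the positive control shift, at one fixed dose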
CSC inhib: cancer stem cell inhibition | inhibition, % at 7.5 µM | cancer stem cell-like cells viability, luminescence | actives 1.1% (n = 300,000); in the data active means inhibition above about 75%; tested in HMLE shEcad cells
PREPL inhibitor: inhibits the human prolyl oligopeptidase-like enzyme; actives 0.68% (n = 320,000); inhibition, % at 5.96 µM; AID 2751; Q4J6C6; recombinant PREPL, fluorescence polarization activity-based probe; in the data active means inhibition above about 43%
Target sequence (Q4J6C6 whole entry, looked up): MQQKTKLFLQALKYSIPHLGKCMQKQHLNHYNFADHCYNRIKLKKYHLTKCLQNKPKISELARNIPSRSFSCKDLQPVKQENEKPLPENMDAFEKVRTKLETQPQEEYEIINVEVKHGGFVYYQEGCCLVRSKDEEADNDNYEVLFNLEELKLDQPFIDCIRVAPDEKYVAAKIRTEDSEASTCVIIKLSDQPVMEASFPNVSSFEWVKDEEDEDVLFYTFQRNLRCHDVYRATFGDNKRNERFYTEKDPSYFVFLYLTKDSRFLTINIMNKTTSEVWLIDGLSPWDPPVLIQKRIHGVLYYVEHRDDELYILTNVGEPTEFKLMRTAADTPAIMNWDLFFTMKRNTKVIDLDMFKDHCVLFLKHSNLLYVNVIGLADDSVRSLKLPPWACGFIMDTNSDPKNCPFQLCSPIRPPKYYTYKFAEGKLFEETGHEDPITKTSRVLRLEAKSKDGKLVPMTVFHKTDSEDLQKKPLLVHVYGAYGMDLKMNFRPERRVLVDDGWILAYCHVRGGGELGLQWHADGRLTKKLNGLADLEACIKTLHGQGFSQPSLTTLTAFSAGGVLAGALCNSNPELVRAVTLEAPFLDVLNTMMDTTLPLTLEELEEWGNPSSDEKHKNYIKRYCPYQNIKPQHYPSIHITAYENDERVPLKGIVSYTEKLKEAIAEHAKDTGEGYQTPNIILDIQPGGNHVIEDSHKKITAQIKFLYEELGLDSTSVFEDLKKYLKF
T cruzi inh: blocks replication of Trypanosoma cruzi; AID 1885; actives 1.4% (n = 300,000); inhibition, % (concentration not given with the values); T. cruzi beta-gal in NIH3T3, luminescence, 90 h;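 active means mean inhibition across valid replicates above about 55%, limit read from the data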;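 further: signal also drops with host cell toxicity which is not excluded here; higher percent means less beta-gal luminescence so fewer parasites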
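assay system = mouse NIH/3T3 fibroblasts infected with β-gal-expressing T. cruzi Tulahuen C4 | input = 5,000 NIH/3T3 host cells per well | buffer or medium = DMEM plus 2% FBS | timing = 3 h host attachment, then at least 90 h co-culture | measured by = GalScreen luminescence, 60 min | evaluation = luminescence reflecting intracellular parasite burden, expressed as percent inhibition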
CHOP inh: blocks CHOP induction under ER stress; AID 2732; CHO-K1 CHOP-promoter luciferase, tunicamycin-induced, 15-18 h; actives 3.8% (n = 220,000); inhibition, % at 10 µM;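 active means compounds that reduced the stress-induced luciferase reporter signal by more than about 70% of percent inhibition, limit read from the data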
Beta apoptosis: beta cell apoptosis inhibition; AID 435005; protection from apoptosis, % (no concentration beside the values); actives 0.8% (n = 300,000); INS-1E cytokine-induced death, ATP luminescence, 48 h; percent of positive-control rescue, neutral wells zero;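 active means Every replicate reaches about 75%, or at least half do and their mean reaches it too, limit read from the data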;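 further: higher means more ATP so stronger rescue from cytokine killing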
Each line names hits and unclear results; the compound was inactive in the other large screens.

CCOc1ccc(OCCSc2nc3ccccc3[nH]2)cc1	none
Brc1ccccc1OCCNCc1ccccc1	none
COc1ccc(/C=N\NC(=O)c2cc(OCC(F)(F)F)ccc2OCC(F)(F)F)cc1	none (no result: CSC inhib)
COc1cc(/C=N/NC(=O)COc2ccccc2[N+](=O)[O-])ccc1OC(=O)c1ccco1	PREPL inhibitor 101
O=[N+]([O-])C(/C=C(/Cl)[N+](=O)[O-])=C(N1CCCCC1)N1CCCCC1	T cruzi inh 55
COC(=O)c1oc2ccccc2c1NC(=O)CN1CCCC1	CHOP inh 72
CCN(C(=O)c1cccc(S(=O)(=O)N2CCCCC2)c1)C1CCS(=O)(=O)C1 (centres undefined)	none (no result: CSC inhib, PREPL inhibitor, CHOP inh, Beta apoptosis)
N#Cc1ccc(NC(=O)COC(=O)CSc2nnc(-c3ccc(Cl)cc3)o2)cc1	none

Compound activity: PubChem, several laboratories
